Assay results gathered from unrelated publications.
Compare with care: the assays were run in different laboratories.
Target: Phosphatidylinositol 4-phosphate 5-kinase type-1 gamma (PIP5K1C, Homo sapiens, UniProt O60331)

CC#CC(=O)N1CCC[C@H]1c1nc(-c2ccc(C(=O)Nc3ccccn3)cc2)c2c(N)nccn12  inhibition (enzyme activity; inhibitor; 1 µM): 0%
COc1ccc2oc(-c3ccc4nc(N)oc4c3)c/c(=N\c3ccccc3NC(=O)CCN)c2c1  remaining binding (binding; 1 µM): 102%
CC(C)S(=O)(=O)c1ccc2nccc(Nc3ccc4sc(C5CCCC5)nc4c3)c2c1  activity vs control (enzyme activity; inhibitor; 1 µM): 105%
Cc1ccc(NC(=O)c2ccnc(C(F)(F)F)c2)cc1-c1cc(OCCO)nc(N2CCOCC2)c1  remaining binding (binding; 1 µM): 98%
CCCCC(=O)Nc1ccc(-c2ccc3ncn(CCC)c(=O)c3c2)cn1  remaining binding (binding; competition with immobilised ligand; 0.5 µM): 96%
COc1ccc2[nH]c3c4[nH]c5ccc(OC)cc5c4c4c(c3c2c1)C(=O)NC4=O  remaining binding (binding; 1 µM): 81%
CO[C@@H]1[C@H](N(C)C(=O)c2ccccc2)C[C@H]2O[C@]1(C)n1c3ccccc3c3c4c(c5c6ccccc6n2c5c31)C(=O)NC4  inhibition (enzyme activity; inhibitor; 1 µM): 11%
C1=C/COCc2cc(ccc2OCCN2CCCC2)Nc2nccc(n2)-c2cccc(c2)COC/1  remaining binding (binding; 0.1 µM): 60%
